Screening results deposited in PubChem by several laboratories.
NSD2 HMT inh: NSD2 (human) methyltransferase inhibition; NSD2 peptide methylation, AlphaScreen, 120 min; inhibition, % at 12.5 µM; 310,000 compounds, 0.54% hits; in the data active = inhibition above about 50%
UCH37 DUB inh: human UCH37 deubiquitinating enzyme inhibition. Q9Y5K5. purified proteasome/UCH37, Ub-AMC cleavage fluorescence. inhibition, % (test concentration not listed). 330,000 compounds, 0.33% hits. AID 588478;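 active = mean inhibition over replicate wells above about 20%, limit read from the data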;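 note: 0% = compound-free wells with enzyme and 100% = wells lacking proteasome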
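Material: Human UCH37 enzyme supplied as purified proteasome complex | Schedule: 30 min compound-proteasome preincubation then 25 min substrate reaction, room temperature | Detection: AMC fluorescence from Ub-AMC cleavage, excitation 355 nm, emission 460 nm | Benchmarks: Wells without proteasome as full block, compound-free enzyme plus substrate as uninhibited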
SIRT5 inh: inhibitors of human sirtuin-5 desuccinylase; Q9NXA8; Purified SirT5, succinyl-peptide AMC, trypsin-coupled fluorescence; inhibition, % at 15 µM; 330,000 compounds, 1.1% hits; AID 652115; in the data active = inhibition above about 15%
FGF22 binding: FGF22 (human) thermal shift binding; Q9HCT0; recombinant FGF22 thermal shift, SYPRO orange fluorescence; percent of sucrose octasulfate shift, DMSO zero; activity (Tm shift, normalised), % at 9.99 µM; 340,000 compounds, 1.5% hits; AID 651658;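 active = mean Tm shift, scaled 0 neutral to 100 positive control, at about 1.3% or above, every replicate too, limit read from the data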
Target sequence (Q9HCT0 whole entry, looked up): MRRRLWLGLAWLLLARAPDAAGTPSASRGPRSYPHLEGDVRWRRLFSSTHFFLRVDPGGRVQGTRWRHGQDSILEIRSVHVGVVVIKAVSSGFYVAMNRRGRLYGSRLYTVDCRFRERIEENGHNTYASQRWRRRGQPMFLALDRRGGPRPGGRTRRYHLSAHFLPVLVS
CASP6 VEID inh: blocks human caspase-6 cleavage activity. 350,000 compounds, 0.53% hits. inhibition, % at 12.5 µM. purified caspase-6, Z-VEID-R110 cleavage fluorescence. AID 686996;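 active = mean inhibition across replicates at least about 35%, with every replicate also reaching that limit, limit read from the data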;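 note: 0% = median of neutral control wells and 100% = no fluorescence left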
Target sequence (P55212 24-179 limits assumed): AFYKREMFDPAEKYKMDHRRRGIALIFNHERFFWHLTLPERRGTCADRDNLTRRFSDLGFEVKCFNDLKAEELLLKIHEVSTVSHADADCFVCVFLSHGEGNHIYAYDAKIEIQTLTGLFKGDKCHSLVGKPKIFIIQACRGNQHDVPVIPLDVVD
Target sequence (P55212 194-293 limits assumed): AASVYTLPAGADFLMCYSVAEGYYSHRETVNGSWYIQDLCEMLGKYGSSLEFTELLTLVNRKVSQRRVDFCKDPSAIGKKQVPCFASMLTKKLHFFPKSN
* = called active by the depositor; nt = no result given. A selection: hits, their analogues and other compounds. The true share with any hit is near 2.6%.

SMILES	NSD2 HMT inh	UCH37 DUB inh	SIRT5 inh	FGF22 binding	CASP6 VEID inh
O=C(O)c1cccc(-n2cccc2/C=C2\NC(=O)N(Cc3ccc(F)cc3)C2=O)c1	28	10	16*	0	72*
CN(C)C(=O)C[C@@H]1CC[C@H]2[C@@H](COC[C@H](O)CN2CC2CC2)O1	nt	nt	1	nt	-2
Cn1cc(C(=O)c2ccc(Cl)cc2Cl)cc1C(=O)NN=C(N)COc1cccc(C(F)(F)F)c1	nt	-2	nt	nt	nt
Cc1nccc(-c2cccc(NC(=O)Nc3ccc(Cl)cc3)c2)n1	-7	4	-2	1.8*	-8
CC(=O)c1ccc(NC(=O)c2cc(Cl)nc3ccccc23)cc1	1	-1	-1	43*	-6
CS(=O)(=O)N(CC(=O)N1CCCCCC1)c1ccccc1	-3	1	nt	nt	nt
COc1ccc(-c2cc(C(=O)O)c(C)o2)cc1OC	21	3	nt	nt	nt
O=C(Nc1ccccc1-c1ccccc1)c1ccccc1	-3	-2	-2	0	2
O=C(NC1CCCCC1)C(c1ccccc1)n1c(=O)c(-c2cc3ccccc3[nH]2)nc2ccccc21 (stereo not drawn)	nt	nt	nt	35*	-4
O=C1c2ccccc2C(=O)c2cc(N3CCCCC3)ccc21	8	0	0	nt	1
C[C@@H]1CN([C@H](C)CO)C(=O)c2cccc(NS(=O)(=O)c3cn(C)cn3)c2O[C@@H]1CN(C)Cc1ccc(Oc2ccccc2)cc1	nt	nt	0	0	-1
COc1ccc2c3c(n(C)c2c1)[C@H](CO)N(CC1CCOCC1)CC31CCN(C(=O)CN(C)C)CC1	nt	nt	1	nt	-15
O=C(/C=C/c1ccco1)N1CCCC(c2ccccc2)C1 (stereo not drawn)	2	26*	0	44*	-3
O=C1NC(c2ccccc2)=N/C1=C/c1ccco1	4	nt	1	0	39*
Nc1nc(SCC(=O)O)[nH]c(=O)c1NC(=O)c1ccccc1F	-3	0	-1	43*	0
O=C(N[C@H]1CC[C@@H](CCn2cc(C3CC3)nn2)O[C@H]1CO)c1cccnc1	nt	nt	-4	0	2
Nc1c(N2CCCC2)cc(Cl)c2nonc12	nt	87*	nt	nt	nt
Cc1c(C(=O)N2CCN(C)CC2)oc2ccc(Br)cc12	2	0	-2	0	2
CC(=NNC(=O)c1ccccc1O)C1C(=O)c2ccccc2C1=O	nt	21*	nt	nt	nt
CN(CC(=O)Nc1c(Cl)cccc1Cl)CC(=O)N(C)C1(C#N)CCCCC1	1	0	nt	43*	3
C=CCC[C@H](Cc1ccc(F)cc1)C(=O)OC[C@H](Cc1c[nH]c2ccccc12)NC(=O)[C@@H](CC=C)CC(=O)NCCO	nt	25*	2	0	1
C[C@@H]1C=C(C(=O)N2CCCCCCC2)O[C@H](OCc2ccc(CO)cc2)C1	nt	nt	-10	0	1
CC(CN1CCCC1)OC(=O)c1ccccc1Cl (stereo not drawn)	1	3	18*	0	-6
C/C(CC(=O)Nc1ccc(C)c(Cl)c1)=N\NC(=O)Cc1cnc(N)s1	3	nt	-4	43*	5
O=C(O)c1ccc(N/N=C/C=C/c2ccc([N+](=O)[O-])o2)cc1	nt	nt	15*	0	75*
SMILES	NSD2 HMT inh	UCH37 DUB inh	SIRT5 inh	FGF22 binding	CASP6 VEID inh
CC(=NNC(=O)c1cccc([N+](=O)[O-])c1)c1ccncc1	nt	4	nt	nt	nt
CCOc1ccc(N2CC(C(=O)NCC(=O)Nc3ccc(F)c(F)c3F)CC2=O)cc1 (stereo not drawn)	-1	1	-3	0	44*
CC=Cc1ccc2n(c1=O)C[C@H]1[C@H](CO)[C@@H](C(=O)NCc3ccccc3)N(C)[C@@H]21 (mixture of isomers)	nt	nt	15	17*	0
CC(C)NC(=O)Nc1ccc2c(c1)C(=O)N([C@H](C)CO)C[C@H](C)[C@H](CN(C)Cc1ccc(-c3ccccc3)cc1)O2	nt	nt	31*	0	0
CCOc1ccc(NC(=O)c2ccc(NC(=S)NC3CCCCC3)cc2)cc1	-1	5	nt	0	1
COc1ccc(NC(=O)C2=CC=CN3CCS(=O)(=O)N=C23)c(OC)c1	0	3	28*	0	0
CCOc1nc2ccccc2cc1C=O	-4	-8	-2	43*	-1
CCN1[C@@H]2c3ccc(-c4cccc(OC)c4)c(=O)n3C[C@@H]2[C@@H](CO)[C@@H]1C(=O)OC	nt	nt	-3	0	nt
O=C(c1cc(-c2ccc(Cl)cc2Cl)on1)N1CCCCCC1	43	4	-1	0	2
COC(=O)[C@@H]1[C@@H](CO)[C@@H]2Cn3c(ccc(C4=CCCC4)c3=O)[C@@H]2N1CC1CCOCC1	nt	nt	2	0	2
CCNC[C@@H]1[C@H](c2ccccc2)[C@H](CO)N1C(=O)Cc1ccccn1	nt	nt	13	-1	nt
Cc1ccc(C(=O)N(Cc2nc(-c3ccc(C)cc3)no2)C(C)C)cc1	nt	4	17*	0	-3
O=[N+]([O-])c1ccc(NN=Cc2ccccc2OCc2ccccc2)cc1	nt	-9	nt	nt	nt
Cc1cc(OC(=O)c2ccc(S(=O)(=O)N3CCCCC3)cc2)c([N+](=O)[O-])c(=O)[nH]1	0	9	-1	0	12
COC(=O)c1ccc(/C=N/Nc2nc(N3CCCCC3)nc(N3CCCCC3)n2)cc1	2	nt	7	44*	-3
O=C(C[C@H]1C=C[C@@H](NC(=O)c2ccncc2)[C@@H](CO)O1)Nc1ccc(-c2ccccc2)cc1	nt	nt	-7	nt	4
COC(=O)c1ccc(CN2CCCC(CNC(=O)Cc3ccc(OC)cc3)C2)cc1 (stereo not drawn)	28	2	0	0	-1
Cc1ccc(C)c(NC(=O)CCC(=O)N/N=C/c2ccc3c(c2)OCO3)c1	-1	nt	1	43*	-3
COc1ccc(S(=O)(=O)Nc2ccc3c(c2)CC(=O)N([C@@H](C)CO)C[C@@H](C)[C@@H](CN(C)CC2CC2)O3)cc1	nt	nt	-1	0	-3
COc1ccc(CN2C[C@H](C)[C@@H](OC)CN(C)C(=O)c3ccc(NC(=O)c4nc5ccccc5s4)cc3OC[C@@H]2C)cc1	nt	nt	102*	nt	0
O=C(NN=Cc1ccc([N+](=O)[O-])s1)C1COc2ccccc2O1 (stereo not drawn)	nt	4	nt	nt	nt
C[C@@H](O)C#Cc1cnc2c(c1)C(=O)N([C@@H](C)CO)C[C@H](C)[C@H](CN(C)C(=O)c1ccncc1)O2	nt	nt	-3	0	1
C[C@H]1CN([C@@H](C)CO)C(=O)c2cc(-c3ccc(F)cc3)cnc2O[C@@H]1CN(C)C(=O)CN(C)C	nt	nt	-3	0	-2
CC[C@H](C)[C@H](NC(N)=O)C(=O)NCCc1ccc(OC)c(OC)c1	-2	2	0	43*	-2
CCOC(=O)c1ccc2c(c1)C1C=CCC1C(C(=O)O)N2 (stereo not drawn)	nt	13	nt	nt	nt
CN(C)Cc1ccccc1CNC(=O)c1ccc(Cl)c(S(=O)(=O)NC2CC2)c1	nt	nt	nt	43*	1
CCOC(=O)c1c[nH]c2nc(C)ccc2c1=O	-1	-6	-6	43*	11
O=C(CN1C(=O)S/C(=C\c2cccs2)C1=O)Nc1ccc(O)c(C(=O)O)c1	16	21*	6	0	4
O=[N+]([O-])c1ccc2c(c1)nc1n2CCCCC1	-3	4	17*	0	-3
